# Laboratory results as given in ChEMBL document CHEMBL5303300, “EUbOPEN Chemogenomics Library - Multiplex” (2023).
# “And” between values parts separate entries of the source, which are not always exact repeats. Equal values may be shown once.
# System: HEK-293T
# Test: Multiplex assay against HEK293T
# Assay type: toxicity, cell-based
# Details: human, number of replicates 2
# Summary of the method: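 Phenotypes for tubulin, mitochondrial mass and membrane permeability are expressed as per cents of healthy-nucleus cells. Cells were stained live at seeding with Hoechst33342, BioTracker Green Microtubule Cytoskeleton Dye, MitoTracker Red and Annexin V Alexa Fluor 680, then imaged after compound addition on a CQ1 microscope at 37°C and 5% CO2. Machine-learning gating in CellPathfinder separated Hoechst high-intensity objects from normal cells, divided normal cells by nuclear state (healthy, pyknosed, fragmented) and divided pyknosed cells into mitotic or apoptotic.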
# [1] = 12 h, 1 µM, compound concentration 1 uM
# [2] = 12 h, 10 µM, compound concentration 10 uM
# [3] = 24 h, 1 µM, compound concentration 1 uM
# [4] = 24 h, 10 µM, compound concentration 10 uM
# [5] = 48 h, 1 µM, compound concentration 1 uM
# [6] = 48 h, 10 µM, compound concentration 10 uM
structure (smiles),measurement,setting,value
COc1cc(Br)c(S(=O)(=O)Nc2ccc(C(F)(F)F)c(O[C@@H]3CCN(C)C3)c2)cc1OC,Population Apoptotic (%),[1],35% and 41%
same,Population Fragmented Nuclei (%),[1],4% and 3%
same,Population Healthy Nuclei (%),[1],83% and 84%
same,Population Hoechst High Intensity Objects (%),[1],8% and 6%
same,Population Membrane Permeable-Phenotype (%),[1],3% and 4%
same,Population Mitochondria Different-Phenotype (%),[1],14% and 12%
same,Population Mitotic Cells (%),[1],64% and 58%
same,Population Normal (%),[1],91% and 93%
same,Population Pyknosed Nuclei (%),[1],11% and 12%
same,Population Tubulin-Different-Phenotype (%),[1],48% and 41%
same,Total Cell Count,[1],739 and 648
same,Population Apoptotic (%),[2],60% and 67%
same,Population Fragmented Nuclei (%),[2],5% and 3%
same,Population Healthy Nuclei (%),[2],78%
same,Population Hoechst High Intensity Objects (%),[2],11% and 8%
same,Population Membrane Permeable-Phenotype (%),[2],3% and 5%
same,Population Mitochondria Different-Phenotype (%),[2],31% and 22%
same,Population Mitotic Cells (%),[2],39% and 32%
same,Population Normal (%),[2],88% and 91%
same,Population Pyknosed Nuclei (%),[2],16% and 17%
same,Population Tubulin-Different-Phenotype (%),[2],76% and 59%
same,Total Cell Count,[2],481 and 500
same,Population Apoptotic (%),[3],38% and 42%
same,Population Fragmented Nuclei (%),[3],4% and 5%
same,Population Healthy Nuclei (%),[3],86%
same,Population Hoechst High Intensity Objects (%),[3],7% and 8%
same,Population Membrane Permeable-Phenotype (%),[3],2% and 3%
same,Population Mitochondria Different-Phenotype (%),[3],2% and 3%
same,Population Mitotic Cells (%),[3],61% and 57%
same,Population Normal (%),[3],92% and 91%
same,Population Pyknosed Nuclei (%),[3],8%
same,Population Tubulin-Different-Phenotype (%),[3],26% and 23%
same,Total Cell Count,[3],1282 and 991
same,Population Apoptotic (%),[4],59% and 43%
same,Population Fragmented Nuclei (%),[4],9% and 6%
same,Population Healthy Nuclei (%),[4],78% and 83%
same,Population Hoechst High Intensity Objects (%),[4],9% and 8%
same,Population Membrane Permeable-Phenotype (%),[4],1% and 4%
same,Population Mitochondria Different-Phenotype (%),[4],10% and 6%
same,Population Mitotic Cells (%),[4],40% and 56%
same,Population Normal (%),[4],90% and 91%
same,Population Pyknosed Nuclei (%),[4],12% and 9%
same,Population Tubulin-Different-Phenotype (%),[4],51% and 30%
same,Total Cell Count,[4],764 and 718
same,Population Apoptotic (%),[5],14% and 8%
same,Population Fragmented Nuclei (%),[5],15% and 9%
same,Population Healthy Nuclei (%),[5],82% and 87%
same,Population Hoechst High Intensity Objects (%),[5],9%
same,Population Membrane Permeable-Phenotype (%),[5],4% and 3%
same,Population Mitochondria Different-Phenotype (%),[5],0%
same,Population Mitotic Cells (%),[5],85% and 91%
same,Population Normal (%),[5],90%
same,Population Pyknosed Nuclei (%),[5],2%
same,Population Tubulin-Different-Phenotype (%),[5],13% and 11%
same,Total Cell Count,[5],3360 and 2392
same,Population Apoptotic (%),[6],25% and 20%
same,Population Fragmented Nuclei (%),[6],13%
same,Population Healthy Nuclei (%),[6],82% and 84%
same,Population Hoechst High Intensity Objects (%),[6],9%
same,Population Membrane Permeable-Phenotype (%),[6],5% and 6%
same,Population Mitochondria Different-Phenotype (%),[6],0%
same,Population Mitotic Cells (%),[6],75% and 80%
same,Population Normal (%),[6],90%
same,Population Pyknosed Nuclei (%),[6],4% and 2%
same,Population Tubulin-Different-Phenotype (%),[6],24% and 13%
same,Total Cell Count,[6],1611 and 1583
Cc1c(C(=O)Nc2ccc(N3C[C@@H](C)O[C@@H](C)C3)nc2)cccc1-c1ccc(OC(F)(F)F)cc1 [SONIDEGIB],Population Apoptotic (%),[1],36% and 33%
same,Population Fragmented Nuclei (%),[1],3%
same,Population Healthy Nuclei (%),[1],85% and 86%
same,Population Hoechst High Intensity Objects (%),[1],3% and 6%
same,Population Membrane Permeable-Phenotype (%),[1],3%
same,Population Mitochondria Different-Phenotype (%),[1],12%
same,Population Mitotic Cells (%),[1],63% and 66%
same,Population Normal (%),[1],96% and 93%
same,Population Pyknosed Nuclei (%),[1],11% and 9%
same,Population Tubulin-Different-Phenotype (%),[1],43% and 46%
same,Total Cell Count,[1],668 and 769
same,Population Apoptotic (%),[2],55% and 57%
same,Population Fragmented Nuclei (%),[2],3% and 4%
same,Population Healthy Nuclei (%),[2],84% and 85%
same,Population Hoechst High Intensity Objects (%),[2],7% and 10%
same,Population Membrane Permeable-Phenotype (%),[2],3% and 1%
same,Population Mitochondria Different-Phenotype (%),[2],18% and 15%
same,Population Mitotic Cells (%),[2],44% and 42%
same,Population Normal (%),[2],92% and 89%
same,Population Pyknosed Nuclei (%),[2],11% and 10%
same,Population Tubulin-Different-Phenotype (%),[2],56% and 45%
same,Total Cell Count,[2],652 and 496
same,Population Apoptotic (%),[3],39% and 27%
same,Population Fragmented Nuclei (%),[3],3% and 4%
same,Population Healthy Nuclei (%),[3],90% and 89%
same,Population Hoechst High Intensity Objects (%),[3],6% and 7%
same,Population Membrane Permeable-Phenotype (%),[3],3% and 2%
same,Population Mitochondria Different-Phenotype (%),[3],5% and 3%
same,Population Mitotic Cells (%),[3],60% and 72%
same,Population Normal (%),[3],93% and 92%
same,Population Pyknosed Nuclei (%),[3],6% and 5%
same,Population Tubulin-Different-Phenotype (%),[3],30% and 33%
same,Total Cell Count,[3],984 and 1195
same,Population Apoptotic (%),[4],53% and 55%
same,Population Fragmented Nuclei (%),[4],6% and 7%
same,Population Healthy Nuclei (%),[4],83%
same,Population Hoechst High Intensity Objects (%),[4],6% and 8%
same,Population Membrane Permeable-Phenotype (%),[4],3%
same,Population Mitochondria Different-Phenotype (%),[4],5%
same,Population Mitotic Cells (%),[4],46% and 45%
same,Population Normal (%),[4],93% and 91%
same,Population Pyknosed Nuclei (%),[4],9%
same,Population Tubulin-Different-Phenotype (%),[4],30% and 28%
same,Total Cell Count,[4],975 and 681
same,Population Apoptotic (%),[5],17% and 12%
same,Population Fragmented Nuclei (%),[5],12%
same,Population Healthy Nuclei (%),[5],84%
same,Population Hoechst High Intensity Objects (%),[5],7% and 10%
same,Population Membrane Permeable-Phenotype (%),[5],5% and 4%
same,Population Mitochondria Different-Phenotype (%),[5],0%
same,Population Mitotic Cells (%),[5],82% and 87%
same,Population Normal (%),[5],92% and 89%
same,Population Pyknosed Nuclei (%),[5],3%
same,Population Tubulin-Different-Phenotype (%),[5],12% and 15%
same,Total Cell Count,[5],2699 and 2880
same,Population Apoptotic (%),[6],14% and 19%
same,Population Fragmented Nuclei (%),[6],13% and 10%
same,Population Healthy Nuclei (%),[6],83% and 86%
same,Population Hoechst High Intensity Objects (%),[6],8% and 7%
same,Population Membrane Permeable-Phenotype (%),[6],4% and 5%
same,Population Mitochondria Different-Phenotype (%),[6],0%
same,Population Mitotic Cells (%),[6],85% and 80%
same,Population Normal (%),[6],91% and 92%
same,Population Pyknosed Nuclei (%),[6],2% and 3%
same,Population Tubulin-Different-Phenotype (%),[6],12% and 8%
same,Total Cell Count,[6],2536 and 1733
